In PubChem BioAssay AID504382 (The Scripps Research Institute Molecular Screening Center, 2011):
About 460 (18%) of roughly 2,500 compounds were called active. Only a sample is shown. Values without a mark were called inactive.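 Rule for the calls: active = mean activation above a cutoff of low control average plus 3 SD from the earlier screen (cut at about 12% in these data); inactive = the rest.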

Assay: compound fluorescence interference without thin filaments, confirmation, artefact control for cardiac RTF calcium sensitizer project, biochemical (AID 504382)
Conditions: IANBD fluorescence interference counterscreen, buffer, EC20 Ca2+; at 7.2 µM; active compounds read high; scaled: EC20 calcium 0, EC100 calcium 100
Summary of the method: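 Technique: fluorescence, 480/540 nm / Medium: MOPS-based buffer with KCl, MgCl2, EGTA, NTA, DTT, pH 7.2 / Probe or stimulus: calcium at EC20 level, 0.472 mM final / Repeats: triplicate wells per compound / Times: 15 min compound exposure at 25 °C / Measure: compound fluorescence interference relative to control well signal range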

In order of falling fluorescence artifact activation:
1. CC(=O)[C@H]1[C@H](C#N)C[C@H]2[C@@H]3CC=C4C[C@@H](O)CC[C@]4(C)[C@H]3CC[C@@]21C  10.9%
2. CC(=O)N1CCc2c(sc(NC(=O)C3CCCN3S(=O)(=O)c3cccs3)c2C(N)=O)C1 (stereo unspecified)  9.49%
3. Cc1nc(-n2[nH]c3c(c2=O)CCCC3)[nH]c(=O)c1Cc1ccccc1  7.51%
4. COc1ccc(/C=N/NC(=O)c2cccnc2)cc1CN1CCOCC1  6.25%
5. c1ccc(Cn2c(-c3ccccc3)nc3nc4ccccc4nc32)cc1  6.17%
6. O=C(c1cnc2ccccc2n1)N1CCN(c2ccc(C(F)(F)F)cn2)CC1  5.21%
7. Cc1ccccc1-c1noc(-c2cccs2)n1  5.07%
8. CCCN1C=CC(=CC=C(C#N)C#N)C=C1  4.48%
9. O=C1/C(=C/c2cccs2)N=C(c2cccs2)N1Nc1ccccc1  4.3%
10. Cc1ccc(/C=C/C(=O)Nc2cccc3cccnc23)o1  4.18%
11. Cc1cc(C)c(S(=O)(=O)Nc2ccc3[nH]c(=O)[nH]c3c2)c(C)c1  3.79%
12. Cc1ccnc(N2C(=O)c3cccc4c([N+](=O)[O-])ccc(c34)C2=O)c1  3.75%
13. CCCNC(=O)c1ccc(N2CCC3(CC2)CC(c2cccc(Br)c2)=NO3)c(NC(=O)c2cccc(C)c2)c1  3.63%
14. CCN(CC)c1ccc(/C=c2\sc3nc4ccccc4n3c2=O)c(O)c1  3.44%
15. CCc1ccc(C(=O)NNC(=O)c2cccc(N3C(=O)CCC3=O)c2)cc1  2.93%
16. CCn1c(C(C)NC(C)=O)nc2ccccc21 (stereo unspecified)  2.7%
17. CCOc1ccc(S(=O)(=O)n2ccnc2)c2ccccc12  2.67%
18. O=C(c1cc(-c2cccs2)nn1-c1ccccc1)N1CCN(S(=O)(=O)c2ccccc2)CC1  2.28%
19. Cc1ccc(/C=C/C(=O)N2CCN(S(=O)(=O)c3ccc(C)c(C)c3)CC2)o1  2.09%
20. O=C(Cc1cccs1)N1CCN(S(=O)(=O)c2cc(Cl)ccc2Cl)CC1  1.88%
21. CCn1cc([N+](=O)[O-])c(C(=O)Nc2ccn(Cc3ccccc3)n2)n1  1.63%
22. Cc1cccc(NC(=O)c2ccc(C(=O)c3ccccc3)cc2)n1  1.13%
23. CCOc1ccc(CNC(=O)c2ccc(Sc3ccc(Cl)cc3)c(NC(C)=O)c2)cc1  1.09%
24. CC1=Nc2ccccc2/C1=C\c1nc(-c2ccc(F)cc2)oc1O  0.71%
25. CCN(CC)c1ccc(/C=c2/sc3nnc(-c4ccccc4C)n3c2=O)cc1  0.53%
26. Cc1cc(C(=O)O)ccc1-c1ccc(/C=C2\SC(=O)N(CC(=O)Nc3ccc4c(c3)OCO4)C2=O)o1  0.42%
27. Cc1nn(-c2ccccc2)c(N2CCCC2)c1/C=C1\N=C(c2ccc(OC(C)C)cc2)OC1=O  0.42%
28. Cc1ccc(C(=O)N2C(=O)C(c3ccccc3)Oc3ccccc32)cc1 (stereo unspecified)  0.42%
29. Cc1cc(-n2c(=O)c(C#N)cc3c(=O)n4ccccc4nc32)no1  0.34%
30. Cc1cc(C)nc(NC(=O)c2ccc(Cl)c(Cl)c2)n1  0.33%
31. CCCCOc1[nH]c2nc(-c3ccco3)n(Cc3ccco3)c(=N)c2c1C#N  0.23%
32. CN1CC=C2C(C#N)=C(N)C(C#N)(C#N)C(c3ccsc3)C2C1 (stereo unspecified)  0.22%
33. O=C(O)c1ccccc1C1=Nc2ccc(O)cc2Oc2cc(O)ccc21  0.18%
34. COc1ccc(CC(=O)NNC(=O)c2ccncc2)cc1  0.18%
35. NC(=O)c1ccc(NC(=O)COC(=O)c2c3c(nc4ccccc24)/C(=C\c2ccc4c(c2)OCO4)CCC3)cc1  0.16%
36. COCCN(C(=S)Nc1cccc(OC)c1)C1CCN(C(C)=O)CC1  0.16%
37. CCOC(=O)C1=C(C)NC(C)=C(C(=O)OCC)C1c1ccco1  0.15%
38. COc1ccc(CNCc2cccc(Cl)c2)cc1  0.14%
39. CCN(CC)C1=CC2=CC(=C(C#N)C#N)CCC2CC1 (stereo unspecified)  0.13%
40. Cc1ccc(-c2nc3sc(C#N)c(N)n3c(=O)c2C#N)cc1  0.13%
41. O=C(CC1CCCC1)N1CCN(S(=O)(=O)c2ccccc2)CC1  0.13%
42. CC(C)CC1C(C#N)=C(N)SC(N)=C1C#N  0.12%
43. Cc1ccccc1C(=O)NC(=S)NC1CC1  0.12%
44. COc1cccc(CNC(=O)CCC(=O)N2CC(C)Oc3ccccc32)c1OC (stereo unspecified)  0.11%
45. Cc1sc2nc(COC(=O)c3cccc(S(=O)(=O)N(C)c4ccccc4)c3)[nH]c(=O)c2c1C  0.1%
46. CN(C)c1ccc(/C=C2\Oc3ccc(C#Cc4cccc(N)c4)cc3C2=O)cc1  0.09%
47. O=S(=O)([N-]c1nc2ccccc2nc1-[n+]1ccc(-c2ccncc2)cc1)c1ccccc1  0.08%
48. CN(C)CCOc1ccccc1C(C)(C)C  0.06%
49. Cc1[nH]c(=O)c(C#N)c(C)c1Cl  0.06%
50. CCn1cc(/C=C/C(=O)Nc2c(C)nn(Cc3ccccc3C)c2C)cn1  0.05%
51. O=C1c2cccc3c([N+](=O)[O-])ccc(c23)C(=O)N1Cc1cccnc1  0.04%
52. COCCCN1C(=O)/C(=C/c2ccc(CNS(=O)(=O)c3ccccc3)o2)C(C(=O)OC)=C1C  0.04%
53. Cc1c(C(=O)NC2CC2)oc2ccccc12  0.04%
54. Cc1ccc(S(=O)(=O)N2CC(C(=O)O)=CC[C@H]2c2ccc(Cl)cc2)cc1  0.03%
55. CCCn1c(=N)n(CC(O)c2ccco2)c2ccccc21 (stereo unspecified)  0.03%
56. COc1c(Cl)ccc(Cl)c1C(=O)NCc1ccco1  0.03%
57. O=S(=O)(CCN(CCS(=O)(=O)C(F)(F)F)CC1CCCO1)C(F)(F)F (stereo unspecified)  0.02%
58. O=c1nc2c(O)cccn2c2c1c(=O)[nH]c1ccccc12  0.02%
59. Cc1cccc(C)c1NC(=O)CN(C1CCCCC1)S(C)(=O)=O  0.02%
60. Cc1cc2nc3c(=O)[nH]c(=O)[nH]c3nc2c([N+](=O)[O-])c1N  0.02%
61. O=C(COc1ccccc1)NC(=S)Nc1cccc(NC(=O)c2ccccc2Cl)c1  0.01%
62. CC1=C(C#N)C(=O)OC(C)(C)C1  0.01%
63. O=C1c2c(O)cc(O)cc2O[C@@]12c1c(cc(O)c3c1O[C@H](c1ccc(O)cc1)[C@@H](O)C3)O[C@@H]2c1ccc(O)cc1  0%
64. NC(=O)[C@@H]1CCCNc2c(I)cc([N+](=O)[O-])cc2C(=O)N[C@@H](CCC(=O)O)C(=O)N[C@@H](CO)C(=O)N1  0%
65. Cc1ccc(NC(=S)Nc2ccc3nc(-c4ccccn4)c(-c4ccccn4)nc3c2)cc1C  0%
66. O=C(N/N=C/c1sc(N2CCOCC2)nc1-c1ccccc1)c1cccc(S(=O)(=O)N2CCCC2)c1  0%
67. Cc1ccc(C(C(=O)NC2CCCC2)N(C(=O)Cc2cccs2)c2cccc(C)c2C)o1 (stereo unspecified)  0%
68. Cc1cc(C)n(NC(=S)NC2CCCCC2)c(=O)c1C#N  -0.01%
69. Cc1ccc(-n2c(C)cc(C(=O)COC(=O)c3ccc[nH]c3=O)c2C)cc1  -0.02%
70. COc1ccc(NC(C)=O)cc1NC(=O)C1CCCN1C(=O)c1cccs1 (stereo unspecified)  -0.02%
71. CCc1cc[n+](-c2nc3ccccc3nc2[N-]S(=O)(=O)c2ccc(Br)s2)cc1  -0.02%
72. COc1ccc(NC(=O)c2cccc(-c3ccc(O)cc3)c2)cn1  -0.04%
73. CCOc1ccc(NC(=O)C2CCN(S(=O)(=O)c3cccnc3)CC2)cc1  -0.04%
74. O=C(Nc1ccccc1N1CCOCC1)C1CCN(S(=O)(=O)c2ccccc2F)CC1  -0.05%
75. O=C(Nc1ccc(S(=O)(=O)Nc2ncccn2)cc1)C1CC(=O)N(c2ccccc2)C1 (stereo unspecified)  -0.09%

With `O=C(Nc1ccc(S(=O)(=O)Nc2ncccn2)cc1)c1nn(Cc2ccccc2)c(=O)c2ccccc12` the fluorescence artifact activation was 303% (active).
For `CC(=O)c1ccc2c(c1)c(C#N)c1ccccc1[n+]2[O-]`, the fluorescence artifact activation was 57.1% (active).
For `O=S(=O)(O)c1nc2ccccc2n1Cc1ccccc1`, the fluorescence artifact activation was 16.5% (active).
With `O=C(COC(=O)c1ccc(O)cc1)Nc1ccc2c(c1)OCCO2` the fluorescence artifact activation was 13.1% (active).
In the case of `O=C/C(=C\Nc1ccc(S(=O)(=O)CCO)cc1)c1nc2cc(Cl)ccc2o1`, the fluorescence artifact activation is reported as 20.2% (active).
For `Cc1cc(C(=O)COc2cccc3cccnc23)c(C)n1C`, the fluorescence artifact activation was 21.4% (active).
In the case of `CN(C)CCCN1C(=O)c2cccc3c([N+](=O)[O-])ccc(c23)C1=O`, the fluorescence artifact activation is reported as 14.2% (active).
For `CCN(CC)c1ccc(/C=c2\sc3nnc(-c4ccccc4Cl)n3c2=O)cc1`, the fluorescence artifact activation was 13.8% (active).
In the case of `C=CCN1C=CC(=CC=C(C#N)C#N)C=C1`, the fluorescence artifact activation is reported as 251% (active).
In the case of `Cc1ccc[n+](-c2nc3ccccc3nc2[N-]S(=O)(=O)c2ccccc2)c1`, the fluorescence artifact activation is reported as 17.5% (active).
For `CC(C)CNC(=S)NC(=O)c1ccccc1Cl`, the fluorescence artifact activation was 32.2% (active).
In the case of `CC(=O)Nc1cc(C(=O)NCc2ccco2)ccc1Sc1ccc(F)cc1`, the fluorescence artifact activation is reported as 18.1% (active).
With `O=C(Nc1nccs1)C1CCN(S(=O)(=O)c2ccccc2)CC1` the fluorescence artifact activation was 461% (active).
For `O=C(Nc1ccc(Cl)cn1)C1CCN(S(=O)(=O)c2cccs2)CC1`, the fluorescence artifact activation was 74.6% (active).
In the case of `O=C(c1cc(Cl)ccc1O)N1CCN(S(=O)(=O)c2cccs2)CC1`, the fluorescence artifact activation is reported as 114% (active).
In the case of `OCCNCc1cccc(OCc2ccc(Cl)cc2)c1`, the fluorescence artifact activation is reported as 61% (active).
